From ChEMBL document CHEMBL1158186, “Design, synthesis, and bioactivity of putative tubulin ligands with adamantane core” (Bioorg Med Chem Lett, 2008)
pIC50: −log10 of the molar value. Activity calls are given as the source filed them. The calls are words filed in the database; no cut-off is given here.

Tests used:
A549 [1] = assay: Cytotoxicity against human A549 cells; type: functional, cell-based
Bos taurus [2] = species: Bos taurus; assay: Induction of bovine tubulin aggregation by SDS-PAGE
Procedure, shortened: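 Sedimentation assay using tubulin purified from bovine brain, incubated with compound. Pellets were resolved by SDS–PAGE. Pelleted tubulin was expressed relative to the amount pelleted after incubation with taxol, set as 100%. DMSO served as the negative control.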

Bos taurus [3] = species: Bos taurus; assay: Induction of bovine tubulin polymerization relative to taxol; parameters: concentration or dose not given beside the values
Bos taurus [4] = species: Bos taurus; assay: Induction of bovine tubulin aggregation by electron microscopy using uranyl acetate staining
Procedure, shortened: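 Tubulin purified from bovine brain was incubated with compound. Samples were negatively stained with uranyl acetate and examined by electron microscopy for aggregates.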

A549 [5] = assay: Cytotoxicity against human A549 cells assessed as formation of shortened aggregates of mirotube bundles at 5 uM by immuno-fluorescent microscopy; type: functional, cell-based
Procedure, shortened: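 A549 cells were treated with compound at the concentration given in the line, then fixed with polyformaldehyde. Microtubules were stained with primary mouse anti-α-tubulin and a secondary Alexa 488-labelled rabbit anti-mouse antibody. Cells were examined by immunofluorescence microscopy for microtubule bundles and shortened aggregates.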

Row | Activity (Bos taurus [2]) | Activity (Bos taurus [3]) [%] | Activity (Bos taurus [4]) | Compound | pIC50 (A549 [1]) | Activity (A549 [5])
1 | – | – | – | CC(=O)O[C@H]1C(=O)[C@@]2(C)[C@H]([C@H](OC(=O)c3ccccc3)[C@]3(O)C[C@H](OC(=O)[C@H](O)[C@@H](NC(=O)c4ccccc4)c4ccccc4)C(C)=C1C3(C)C)[C@]1(OC(C)=O)CO[C@@H]1C[C@@H]2O [PACLITAXEL] | 8.70 | –
2 | Active | 25.3 | – | CC(C)(C)OC(=O)N[C@@H](c1ccccc1)[C@@H](O)C(=O)O[C@H]1C[C@H]2C[C@@H](C1)C[C@@H](C(=O)OC1COC1)C2 | 5.42 | –
3 | Active | 32.3 | Active | O=C(N[C@@H](c1ccccc1)[C@@H](O)C(=O)OC12CC3CC(C1)C(OC(=O)c1ccccc1)C(C3)C2)c1ccccc1 (mixture of isomers) | 5.02 | –
4 | – | – | – | COc1cc2c(c(OC)c1OC)-c1ccc(OC)c(=O)cc1[C@@H](NC(=O)CCCCCC(=O)OC1C3CC4CC1CC(OC(=O)[C@H](O)[C@@H](NC(=O)OC(C)(C)C)c1ccccc1)(C4)C3)CC2 (mixture of isomers) | 9.22 | Active
5 | Active | 57.1 | Active | O=C(N[C@@H](c1ccccc1)[C@@H](O)C(=O)OC12CC3CC(CC(C3)C1)C2)c1ccccc1 | 5.25 | –
6 | Active | 27.1 | Active | CC(C)(C)OC(=O)N[C@@H](c1ccccc1)[C@@H](O)C(=O)OC12CC3CC(C1)CC(C(=O)OC1COC1)(C3)C2 | 5.60 | –
7 | Active | 32.9 | – | O=C(CCNC(=O)c1ccccc1)OC12CC3CC(CC(C3)C1)C2 | – | –
